The text below walks through data of ChEMBL document CHEMBL4706680, “Small-Molecule HSP27 Inhibitor Abolishes Androgen Receptors in Glioblastoma” (J Med Chem, 2021).

Active and inactive are the calls of the source. No cut-off for these calls is given here.

The subject of one data set is T98G. In words: Downregulation of PSA mRNA expression in human T98G cells at 25 nM incubated for 12 hrs by qRT-PCR analysis. Format: functional, cell-based. Put shortly:
(§1)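 T98G and U87 cells, 2 × 10^5 per well, adhered overnight and were treated at 25 nM for 12 h. RNA was extracted with RiboZol and DNase I-treated. AR, PSA and NKX3.1 were measured by real-time PCR, normalized to 18S by 2−ΔΔCt, three replicates per cDNA.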

Data set [1] addresses Heat shock protein beta-1 (Homo sapiens) (UniProt P04792). In words: Inhibition of HSP27 in human T98G cells assessed as reduction in wild type AR expression level at 50 to 100 nM in presence of MG132 by Western blot analysis. Format: cell-based. The following applies: dose 50-100 nM. Put shortly:
(§2)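 Cells were treated in six-well plates (with or without MG132 where stated), then lysed in RIPA with protease inhibitors. 50 μg protein was run on 10% SDS-PAGE and transferred to PVDF. Membranes were blocked in 5% milk/TBS-T, probed with AR or AR-V7 antibodies overnight at 4 °C, and detected by chemiluminescence. Densitometry was used; n = 3.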

A further data set deals with U-87MG ATCC. The data set is described as follows: Downregulation of NKX3.1 mRNA expression in human U87 cells at 25 nM incubated for 12 hrs by qRT-PCR analysis. Type of data set: functional, cell-based. The procedure, abridged: as §1
The subject of a further data set is Mus musculus. In words: In vivo inhibition of HSP27 in human U87 cells xenografted in NCR nude mouse assessed as reduction in AR expression level in tumors at 20 mg/kg, po administered thrice weekly for 14 days by Western blot analysis. The following applies: time 14.0 day. Format: functional, organism-based. Put shortly:
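Tumors from U87 flank xenografts in male nude mice dosed at 20 mg/kg IP or orally three times weekly for 14 days. The two tumors of each mouse were pooled and homogenized in RIPA with protease inhibitors and PMSF. AR was then measured by western blot; n = 4.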

In data set [2] the target is Heat shock protein beta-1 (Homo sapiens) (UniProt P04792). In words: Inhibition of HSP27 in human T98G cells assessed as AR accumulation in nucleus at 100 nM incubated for 12 hrs in presence of DHT by immunofluorescence analysis. Format: cell-based. The procedure, abridged:
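T98G cells on coverslips, 24 h after seeding, were treated 12 h with 100 nM, DHT 10 nM, or both. Cells were fixed in 4% paraformaldehyde, permeabilized with 0.1% Triton X-100 and blocked with 1% BSA. They were stained 1 h each with AR and HSP27 primary and fluorescent secondary antibodies, with DAPI for nuclei.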

In data set [3] the target is T1, Androgen receptor (Homo sapiens) (UniProt P10275).
T1 sequence (whole entry): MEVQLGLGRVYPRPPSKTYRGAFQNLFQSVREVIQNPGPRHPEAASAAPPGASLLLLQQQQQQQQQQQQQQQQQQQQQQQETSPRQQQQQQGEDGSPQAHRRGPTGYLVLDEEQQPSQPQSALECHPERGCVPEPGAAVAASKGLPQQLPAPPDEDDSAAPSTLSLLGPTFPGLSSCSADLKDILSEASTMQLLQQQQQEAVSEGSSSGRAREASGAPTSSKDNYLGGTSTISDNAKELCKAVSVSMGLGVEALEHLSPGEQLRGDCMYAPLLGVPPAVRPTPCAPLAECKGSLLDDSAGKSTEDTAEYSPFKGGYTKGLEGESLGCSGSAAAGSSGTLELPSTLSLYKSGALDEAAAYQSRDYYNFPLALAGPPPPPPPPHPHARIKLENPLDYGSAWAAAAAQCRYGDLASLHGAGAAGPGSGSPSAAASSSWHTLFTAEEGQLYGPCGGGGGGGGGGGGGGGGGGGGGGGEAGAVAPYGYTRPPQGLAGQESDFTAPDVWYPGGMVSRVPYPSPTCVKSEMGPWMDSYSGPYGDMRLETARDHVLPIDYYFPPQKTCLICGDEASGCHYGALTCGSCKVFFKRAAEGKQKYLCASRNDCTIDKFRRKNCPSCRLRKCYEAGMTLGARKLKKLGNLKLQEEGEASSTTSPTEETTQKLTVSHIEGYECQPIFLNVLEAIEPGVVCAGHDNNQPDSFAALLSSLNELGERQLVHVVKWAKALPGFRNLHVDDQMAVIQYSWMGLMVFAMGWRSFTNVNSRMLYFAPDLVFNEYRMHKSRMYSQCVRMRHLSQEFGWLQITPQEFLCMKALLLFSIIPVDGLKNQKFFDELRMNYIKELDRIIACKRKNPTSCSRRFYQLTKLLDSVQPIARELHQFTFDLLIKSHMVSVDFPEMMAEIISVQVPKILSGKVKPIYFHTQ
The data set is described as follows: Inhibition of AR transcriptional activity in human U87 cells assessed as reduction in AR mRNA expression at 25 nM incubated for 12 hrs by qRT-PCR analysis. Format: cell-based. Put shortly:
as §1

Data set [4] can be described thus: Toxicity in NCR nude mouse xenografted with human U87 cells assessed as change in body weight at 20 mg/kg, po administered thrice weekly for 14 days. Format: organism-based. The following applies: in vivo, 336 h, time 14 day. Put shortly: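 Male NCRNU nude mice, 5–6 weeks old, were given 5 × 10^6 U87 cells in 100 μL sterile PBS, injected subcutaneously into the left and right flanks. Dosing was 20 mg/kg in PBS, three times weekly for 14 days, with a DMSO vehicle group. Body weight was recorded three times weekly. Results are mean ± SD, n = 4 mice per group.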

A short description of data set [5]: Toxicity in CD1 mouse assessed as decrease in body weight at 80 mg/kg/day, ip administered thrice weekly and measured at day 10. The following applies: in vivo, 72 h, time 3 day. Type of data set: organism-based. Put shortly:
(§3)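 Male CD-1 mice, four per group, given 80 mg/kg in PBS IP three times weekly; vehicle DMSO. Mice were euthanized when toxicity signs appeared, otherwise at day 10. Body weight was recorded at first and last dosing days. Non-fasted cardiac blood was taken after euthanasia for an automated hematology analyzer.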

The target in data set [6] is Heat shock protein beta-1 (Homo sapiens) (UniProt P04792). In words: Inhibition of HSP27 in human T98G cells assessed as downregulation of androgen receptor by Western blot analysis. The following applies: dose 25-100 nM. Type of data set: cell-based. Put shortly: as §2
Data set [7] has the same target. The data set is described as follows: Inhibition of HSP27 in human T98G cells assessed as induction of AR degradation at 25 to 100 nM by Western blot analysis. Type of data set: cell-based. The following applies: dose 25-100 nM. The procedure, abridged: as §2
A further data set concerns U-87 MG. In words: Antiproliferative activity against human U87 cells assessed as reduction in cell viability incubated for 48 hrs by MTT assay. Format: functional, cell-based, U-87MG ATCC. The procedure, abridged:
(§4)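 MTT assay; 3000 cells/well in RPMI 1640 or DMEM with 10% FBS, seeded 24 h, then exposed 48 h to a range of concentrations in DMSO (final ≤0.1%); vehicle controls. MTT 1 mg/mL for 2 h at 37 °C, dye dissolved in DMSO, absorbance 570 nm; eight replicates; IC50 by nonlinear regression.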

Data set [8] in a line: Toxicity in CD1 mouse assessed as acute pain at 80 mg/kg/day, ip administered thrice weekly and measured at day 10. Format: organism-based. The following applies: in vivo, 72 h, time 3 day. Put shortly: as §3
Data set [9] addresses Heat shock protein beta-1 (Homo sapiens) (UniProt P04792). The data set is described as follows: Inhibition of HSP27 in human U87 cells assessed as reduction in AR expression level at 50 to 100 nM in presence of MG132 by Western blot analysis. The following applies: dose 50-100 nM. Type of data set: cell-based. Put shortly: as §2
Data set [10] is described as follows: Toxicity in CD1 mouse assessed as decrease in body weight at 80 mg/kg/day, ip administered thrice weekly and observed at day 5 to 7. Type of data set: organism-based. The following applies: in vivo, 72 h, time 3 day. The procedure, abridged:
as §3

In the next data set the test system is U-251. The data set is described as follows: Antiproliferative activity against human U-251 cells assessed as reduction in cell viability incubated for 48 hrs by MTT assay. The following applies: U-251, 48 h. Format: functional, cell-based. Put shortly: as §4

Heat shock protein beta-1 (Homo sapiens), sequence (P04792 whole entry): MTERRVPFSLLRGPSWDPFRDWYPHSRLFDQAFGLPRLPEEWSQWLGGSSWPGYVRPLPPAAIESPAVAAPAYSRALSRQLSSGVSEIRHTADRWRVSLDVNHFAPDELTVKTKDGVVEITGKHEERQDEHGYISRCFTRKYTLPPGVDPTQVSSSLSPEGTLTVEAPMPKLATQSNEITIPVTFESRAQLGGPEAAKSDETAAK

For `COc1ccc(C(=O)Nc2ccc(NS(C)(=O)=O)c(OCc3cc(OC)ccc3OC)c2)cc1`, the inhibition result (in the data set with T98G; in the data set with U-87MG ATCC; with Mus musculus; in [3]; in [7]) was “Active” each time. Further, the inhibition result in data set [1], in data set [2] and in data set [9] was “inactive” throughout. Also, the Activity result in [4], in [5], in data set [8] and in data set [10] was “Non-Toxic” in each case. For the same compound, the inhibition result in data set [6] is “Dose-dependent effect”. The results for the IC50 in the data set with U-87 MG and in the data set on U-251 were 4.78 nM and 4 nM, respectively.
